Compound activity: PubChem BioAssay, Johns Hopkins Ion Channel Center
Shown are actives, neighbours in structure and some others; about 2.3% of the full set was active somewhere.
TRPC6 inh: inhibitors of mouse TRPC6 channel; 310,000 compounds, 1.1% hits; B-score at 10 µM; HEK293-TRPC6, membrane potential dye, ACh-evoked depolarization; hits give low values; AID 2553;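 active = B-score under library mean minus 3 SD, initial fluorescence not abnormally high, positive integrated signal ratio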;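 also: B-score derived from integrated fluorescence ratio over the kinetic read; more negative B-score means stronger inhibition of depolarization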
Target sequence (Q61143 whole entry, looked up): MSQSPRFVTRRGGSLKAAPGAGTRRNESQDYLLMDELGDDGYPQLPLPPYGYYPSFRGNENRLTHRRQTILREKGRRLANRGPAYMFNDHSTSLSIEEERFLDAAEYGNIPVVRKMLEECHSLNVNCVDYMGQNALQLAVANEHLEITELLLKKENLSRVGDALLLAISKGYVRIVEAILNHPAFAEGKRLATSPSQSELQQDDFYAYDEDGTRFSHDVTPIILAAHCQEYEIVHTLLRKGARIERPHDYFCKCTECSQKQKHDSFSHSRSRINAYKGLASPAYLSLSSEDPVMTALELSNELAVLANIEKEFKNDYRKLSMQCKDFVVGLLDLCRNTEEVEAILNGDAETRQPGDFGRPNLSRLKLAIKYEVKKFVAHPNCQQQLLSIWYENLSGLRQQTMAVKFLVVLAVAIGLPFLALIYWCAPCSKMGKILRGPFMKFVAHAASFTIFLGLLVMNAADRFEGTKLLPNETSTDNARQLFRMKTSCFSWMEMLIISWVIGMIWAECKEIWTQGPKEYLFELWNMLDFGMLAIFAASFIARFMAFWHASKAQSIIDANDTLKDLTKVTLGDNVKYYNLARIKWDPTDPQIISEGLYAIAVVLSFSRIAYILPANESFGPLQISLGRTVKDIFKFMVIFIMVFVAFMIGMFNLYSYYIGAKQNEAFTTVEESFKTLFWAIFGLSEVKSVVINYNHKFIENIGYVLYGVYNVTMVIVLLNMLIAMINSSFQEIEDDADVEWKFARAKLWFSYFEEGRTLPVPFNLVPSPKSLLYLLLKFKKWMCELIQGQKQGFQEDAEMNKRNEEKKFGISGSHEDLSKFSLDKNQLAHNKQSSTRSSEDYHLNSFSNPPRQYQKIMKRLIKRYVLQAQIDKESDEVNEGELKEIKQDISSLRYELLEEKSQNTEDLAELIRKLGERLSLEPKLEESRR
TRPC4 potent: TRPC4 (mouse) allosteric potentiation; Q9QUQ5; HEK293 TRPC4beta/mu-opioid, DAMGO EC20, Fluo-4 Ca2+ flux; hits give high values; B-score at 10 µM; 310,000 compounds, 0.42% hits; AID 2227;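 active = B-score of calcium response area above 5 SD of library B-scores, with initial fluorescence ratio within 5 SD of library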;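 also: B-score of integrated fluorescence ratio over time as area under calcium response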
TRPC4 block: inhibitors of mouse TRPC4 channel. Q9QUQ5. HEK293 TRPC4beta/mu-opioid, DAMGO-evoked Fluo4 calcium flux; hits give low values. B-score at 10 µM. 300,000 compounds, 0.39% hits;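 active = B-score over 3 SD under the library average, no early fluorescence shift, positive overall ratio signal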
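Signal: kinetic Fluo4 fluorescence imaging of calcium influx. Material: stable TRPC4beta/mu-opioid receptor HEK293 cells. Probe or stimulus: DAMGO in two steps, submaximal then maximal.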
TRPC4 act: TRPC4 (mouse) channel activation; Q9QUQ5; HEK293 TRPC4beta/mu-opioid, Fluo4 calcium fluorescence; hits give high values; B-score at 10 µM; 310,000 compounds, 0.49% hits; AID 2237;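 active = B-score above 5 SD of library B-scores, and initial fluorescence ratio not above library mean plus 5 SD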;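 also: positive B-score marks a calcium rise read as TRPC4 activation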
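Incubation: 45 min room-temperature Fluo4 loading, 110 s read / System: HEK293 cells stably co-expressing mouse TRPC4beta and mu-opioid receptor / Signal: Fluo4 fluorescence, kinetic / Control set: buffer (low) and maximal DAMGO (high) / Measure: integrated baseline-normalised fluorescence ratio, converted to per-well B score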
TRPC6 act: mouse TRPC6 channel activation; HEK293-TRPC6 membrane potential dye fluorescence; hits give high values; B-score at 10 µM; 310,000 compounds, 0.13% hits; AID 2550;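 active = B-score of the integrated fluorescence ratio above library mean plus 3 SD, and starting fluorescence ratio within library mean plus 5 SD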;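 also: higher score means more depolarization so channel activation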
TRPC4 sel inh 2: second check of whether TRPC6 inhibitors also affect mouse TRPC4 | shares compounds with TRPC6 inh | HEK293 TRPC4/MOR, membrane potential dye fluorescence; channel activated by saturating DAMGO dose | inhibition, % at 10 µM | 920 compounds, 42% hits | AID 2776;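 active = compounds whose fluorescence signal differed from control wells by over 3 SD, either direction, in both duplicate plates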
TRPC4 spec: tests whether TRPC6 inhibitors also affect mouse TRPC4 | HEK293 TRPC4/mu-opioid, membrane potential fluorescence | AID 2777 | shares compounds with TRPC6 inh | 920 compounds, 61% hits | activity change, negative = inhibition, % at 10 µM;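 active = rise or fall in signal beyond 3 SD of buffer-only wells in both replicate plates, either sign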;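 also: integrated kinetic ratio of fluorescence range over baseline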
HEK293 MPD ctr 2-1: second check of TRPC6 inhibitor effects in parental HEK293 cells; parental HEK293 membrane potential dye fluorescence; maximal acetylcholine challenge after compound addition; shares compounds with TRPC6 inh; AID 2779; 920 compounds, 31% hits; signal change vs control, % at 10 µM;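 active = membrane potential signal moving either way by over 3 SD of the maximum-effect control, in both duplicate plates, meaning non-specific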
HEK293 MPD ctr-1: checks TRPC6 inhibitor effects in parental HEK293 cells; shares compounds with TRPC6 inh; parental HEK293 membrane potential dye fluorescence; membrane potential signal change, % at 10 µM; 920 compounds, 60% hits;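 active = membrane potential signal shifting up or down by more than 3 SD of buffer-only wells, on both duplicate plates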
HEK293 MPD ctr-2: checks TRPC6 modulator effects in parental HEK293 cells; shares compounds with TRPC6 inh; AID 488924; 2,400 compounds, 51% hits; membrane potential dye fluorescence; membrane potential signal change, % at 10 µM;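 active = membrane potential signal moves up or down beyond 5 SD from buffer-only wells, on both duplicate plates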
HEK293 MPD ctr 2-2: second counter-screen for TRPC6 modulators: effect in parental HEK293 cells. AID 488926. shares compounds with TRPC6 inh. inhibition, % at 10 µM. 2,400 compounds, 14% hits. membrane potential dye fluorescence; after compound, maximal acetylcholine stimulation;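 active = membrane potential signal drops by more than 5 SD from the mean control signal, in both duplicate plates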;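 also: plate controls were acetylcholine ECmax control wells for no effect and buffer only wells for full effect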
TRPC4/MOR mod: tests whether TRPC6 modulators also affect mouse TRPC4; shares compounds with TRPC6 inh; HEK293 TRPC4/mu-opioid, membrane potential fluorescence; percent change from control (negative = decrease, positive = increase), % at 10 µM; 2,400 compounds, 69% hits; AID 488927;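 active = membrane potential signal moved up or down beyond 5 SD of buffer control wells, in both duplicate plates, actives on both sides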;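 also: plate controls were assay buffer wells for no effect and DAMGO maximal-effect wells for full effect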
TRPC4/MOR inh 2: second check of whether TRPC6 modulators also affect mouse TRPC4 | shares compounds with TRPC6 inh | HEK293 TRPC4/mu-opioid, membrane potential dye fluorescence; stimulated with maximal-effect DAMGO | inhibition, % at 10 µM | 2,400 compounds, 55% hits | AID 488928;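 active = drop in membrane potential signal beyond 5 SD of the control wells in both duplicate plates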;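 also: TRPC4 counter screen for TRPC6 hits run under conditions tuned for TRPC6 not TRPC4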
TRPC6 inh conf: confirmation of mouse TRPC6 inhibitors; HEK293-TRPC6, membrane potential dye, ACh-evoked depolarization; shares compounds with TRPC6 inh; 3,300 compounds, 43% hits; inhibition, % at 10 µM; AID 488960;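 active = fluorescence ratio falls more than 5 SD below the full-stimulation control mean, in both duplicate runs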;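 also: integrated fluorescence ratio of peak minus minimum over baseline after agonist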
TRPC6 act conf: confirmation of mouse TRPC6 activators | shares compounds with TRPC6 inh | HEK293-TRPC6 membrane potential dye fluorescence, FDSS | activation, % at 10 µM | 2,800 compounds, 11% hits;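 active = ratio signal rise beyond 5 SD above unstimulated control wells' mean, seen in both duplicate runs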;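 also: plate controls were buffer EC0 wells for no effect and acetylcholine ECmax response for full effect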
* hit, by the source's call; i = inactive; · = no result shown.

SMILES	TRPC6 inh	TRPC4 potent	TRPC4 block	TRPC4 act	TRPC6 act	HEK293 MPD ctr-2	HEK293 MPD ctr 2-2	TRPC4/MOR mod	TRPC4/MOR inh 2	TRPC6 inh conf	TRPC6 act conf	others
O=C1CCCN1CC#CCN1CCCC1	-5.9*	i	i	i	i	i	i	i	i	49%*	·
COc1cc2c(cc1OC)-c1c(OC)c(OC)cc3c1[C@H](C2)N(C)CC3	-7.7*	i	i	i	i	-412%*	i	-58%*	38%*	45%*	i
C#CCN(C)[C@H](C)Cc1ccccc1	i	i	i	i	i	·	·	·	·	·	·
CCc1nc2ccccc2c(=O)n1-c1ccccc1[N+](=O)[O-]	i	i	i	i	i	·	·	·	·	·	·
COc1cccc(O)c1CN1CCCC(C(=O)c2ccccc2SC)C1 (stereo not given)	-5.6*	i	i	i	i	192%*	i	26%*	54%*	i	·
CC(C)OCCCNC(=O)c1c(N)n(CC2CCCO2)c2nc3ccccc3nc12 (stereo not given)	-5*	i	i	i	i	124%*	i	23%*	i	i	·
C[N+]12CCC(CC1)C(=C(c1ccccc1)c1ccccc1)C2	-6.8*	i	i	i	i	·	·	·	·	81%*	i	TRPC4 sel inh 2=i;TRPC4 spec=i;HEK293 MPD ctr 2-1=-12%*;HEK293 MPD ctr-1=i
Cc1ccc(C[n+]2c(-c3ccc(C)cc3)cc(-c3ccc(C)cc3)cc2-c2ccc(C)cc2)cc1	-7*	i	i	160*	i	·	·	·	·	81%*	i	TRPC4 sel inh 2=56%*;TRPC4 spec=-16%*;HEK293 MPD ctr 2-1=i;HEK293 MPD ctr-1=-196%*
COc1ccccc1Cn1c(SCC(=O)C(C)(C)C)nc2cc(C(=O)N3CCC4(CC3)OCCO4)ccc2c1=O	i	i	i	i	i	·	·	·	·	·	·
C[N+]12CCC(CC1)C(C(O)(c1ccccc1)c1cccs1)C2 (stereo not given)	-5.7*	i	i	i	i	i	i	i	i	55%*	i
O=C(N/N=C/c1c(O)n(-c2cccc3ccccc23)c(=O)[nH]c1=O)c1ccncc1	i	i	i	i	i	·	·	·	·	·	·
O=[N+]([O-])c1ccc(N2CCNCC2)cc1NCc1ccco1	i	i	i	i	i	·	·	·	·	·	·
CCCCn1c(O)c(C(C)=NCCc2c[nH]c3ccccc23)c(=O)[nH]c1=O	i	i	i	i	i	·	·	·	·	·	·
OC(c1ccc(F)cc1)(c1ccc(F)cc1)[C@@H]1CCCN1	i	i	i	i	i	·	·	·	·	·	·
N#CC(C#N)=NNc1ccc(-n2ccc(C(F)(F)F)n2)cc1	-9.2*	i	i	i	i	170%*	i	27%*	71%*	62%*	i
O=c1[nH]c(=S)n(-c2ccccc2Cl)c(O)c1C=NCCN1CCNCC1	i	i	i	i	i	·	·	·	·	·	·
CCCCc1ccc2[nH]cc(CCN)c2c1	-5.2*	i	i	i	i	i	i	i	47%*	50%*	i
COc1ccc(-n2c(C)nc3ccccc3c2=O)c([N+](=O)[O-])c1	i	i	i	i	i	·	·	·	·	·	·
O=C(Nc1cccc(C(F)(F)F)c1)OC1CN2CCC1CC2 (stereo not given)	-6.5*	i	i	i	i	i	i	i	i	54%*	i
CCC(CO)(C(=O)OC1CC2CCC(C1)N2C)c1ccccc1 (stereo not given)	-7.6*	i	i	i	i	·	·	·	·	89%*	i	TRPC4 sel inh 2=i;TRPC4 spec=i;HEK293 MPD ctr 2-1=-46%*;HEK293 MPD ctr-1=i
CCC(=O)N1N=C2C3CCN(CC3)C2C1c1ccc(C)cc1 (stereo not given)	i	i	i	i	i	·	·	·	·	·	·
CCOP(=O)(C#CC(C)(C)C)C1(O)CCCCC1 (stereo not given)	i	i	i	i	i	·	·	·	·	·	·
CCCC(CCC)C(=O)OC[N+](C)(C)CCOC(=O)C(O)(c1ccccc1)C1CCCC1 (stereo not given)	-11*	i	i	i	i	·	·	·	·	92%*	i	TRPC4 sel inh 2=i;TRPC4 spec=i;HEK293 MPD ctr 2-1=-29%*;HEK293 MPD ctr-1=i
CCCNC(=O)c1c(N)n(CC2CCCO2)c2nc3ccccc3nc12 (stereo not given)	i	i	i	i	i	·	·	·	·	·	·
CC[n+]1c(SC)ccc2cc(OC)ccc21	-5.2*	i	i	i	i	-206%*	85%*	-30%*	54%*	58%*	i
OC(Cn1c2ccccc2c2ccccc21)C[n+]1cccc2ccccc21 (stereo not given)	-6.7*	i	i	i	i	·	·	·	·	59%*	i	TRPC4 sel inh 2=i;TRPC4 spec=-28%*;HEK293 MPD ctr 2-1=i;HEK293 MPD ctr-1=-334%*
CN1CCC(N(C)c2nc(-c3ccc([N+](=O)[O-])cc3)nc3ccccc23)CC1	-11*	i	i	i	i	-296%*	69%*	-56%*	57%*	68%*	i
Cc1cccc(-n2c(C)nc3ccc(Cl)cc3c2=O)c1	i	i	i	i	i	·	·	·	·	·	·
